Screening data (PubChem)
Sampled rows, rich in hits. Any-hit rate of the full collection: about 2.9%.
Jurkat viability: cytotoxic compounds reducing Jurkat cell viability; Jurkat E6.1 viability, ATP luminescence, 48 h; inhibition, % at 4 µM; actives 1.2% (n = 56,000);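 active = inhibition above the mean inhibition of all tested compounds plus 3 SD, cut at about 28% in these data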
HEK293 NFkB inh: inhibitors of the PMA/ionomycin-induced NF-kB reporter in HEK293 cells; HEK-293 NF-kB luciferase reporter, luminescence; inhibition, % at 3 µM; actives 0.21% (n = 62,000); AID 465;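 active = inhibition above the mean of all tested compounds plus 3 SD, cut at about 40% in these data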;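 also: 0% = stimulated DMSO wells and 100% = 10 µM reference inhibitor 5653914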
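Signal: luciferase luminescence; Material: HEK-293 cells with stable firefly luciferase reporter driven by four HIV NF-kB elements; Probe or stimulus: PMA with ionomycin; Replication: tested once; Times: 1 h compound pretreatment, then 16 h stimulation at 37 °C, 5% CO2; Benchmarks: DMSO and 10 µM reference inhibitor; Evaluation: per-plate % inhibition versus controls.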
SF-1 act: SF-1 (human) activation. Q13285. activation, % at 10 µM. actives 1.9% (n = 65,000). CHO-K1 Gal4-SF-1 LBD luciferase reporter; % increase over DMSO SF-1-specific signal;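 active = activation above the mean activation of all tested compounds plus 3 SD, cut at about 50% in these data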
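Material: Transient Gal4-SF-1 LBD reporter, CHO-K1 | Input: 4,000 cells/well | Dosing: One dose, 10 µM compound, 1% DMSO | Incubation: 20 h compound treatment, 37 °C | Detection: SteadyLite luciferase luminescence | Evaluation: Percent activation relative to DMSO median and mock-transfected background | Benchmarks: DMSO-treated SF-1-transfected cells as negative, DMSO-treated mock-transfected cells lacking SF-1 as background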
MT1-MMP txn act: activates MT1-MMP transcription; AID 750; actives 0.16% (n = 86,000); activation factor at 10 µM; HT1080 MT1-MMP promoter luciferase reporter, luminescence, overnight; active compounds read high;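 active = activation factor of at least 2 for MT1-MMP transcription at 10 µM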
RORa activator: activators of human nuclear receptor RORA | activation, % at 10 µM | CHO-K1 Gal4-RORA LBD luciferase reporter, luminescence; percent increase over mock-subtracted basal signal | P35398 | actives 1.5% (n = 65,000);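 active = activation above the mean of all tested compounds plus 3 SD, cut at about 49% in these data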;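 also: 0% = DMSO-treated RORA cells and 100% = added signal equal to DMSO minus mock-transfected cells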
Target sequence (P35398 whole entry, looked up, the tested form may be a part): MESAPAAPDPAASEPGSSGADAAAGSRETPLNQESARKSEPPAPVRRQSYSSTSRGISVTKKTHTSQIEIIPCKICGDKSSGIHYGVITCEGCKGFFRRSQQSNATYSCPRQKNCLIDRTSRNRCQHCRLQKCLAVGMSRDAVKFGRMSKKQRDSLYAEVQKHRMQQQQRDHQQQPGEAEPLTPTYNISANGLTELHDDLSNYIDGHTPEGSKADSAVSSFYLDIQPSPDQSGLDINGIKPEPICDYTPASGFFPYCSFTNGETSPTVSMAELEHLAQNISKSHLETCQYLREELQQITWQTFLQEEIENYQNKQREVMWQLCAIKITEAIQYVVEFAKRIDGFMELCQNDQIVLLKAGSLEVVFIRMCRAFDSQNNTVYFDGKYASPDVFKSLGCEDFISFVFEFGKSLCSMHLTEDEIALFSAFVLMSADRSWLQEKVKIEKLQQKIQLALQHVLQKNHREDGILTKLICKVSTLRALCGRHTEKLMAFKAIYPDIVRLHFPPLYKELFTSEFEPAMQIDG
The depositor's hits bear a star; . = not tested or not shown.

SMILES	Jurkat viability	HEK293 NFkB inh	SF-1 act	MT1-MMP txn act	RORa activator
CCOC(=O)CSc1nc(N)c(C(=O)Nc2ccc(N(C)C)cc2)s1	.	.	-6	1.1	-29
CCCn1c(NC(=O)c2cccc(S(=O)(=O)N3CCCC3)c2)nc2ccccc21	44*	32	-28	1.1	-27
Cc1ccc(S(=O)(=O)N=S(CC2CC2(Cl)Cl)CC2CC2(Cl)Cl)cc1 (stereo not drawn)	.	.	.	1	.
Cn1nc(-c2ccc(OCC(=O)NCC3CCCO3)cc2)c2ccccc2c1=O (stereo not drawn)	26	24	-9	0.9	-7
CN(C)c1ccc(-n2cc3c(=O)n(C)c(=O)n(C)c3c2)cc1	-5	-10	14	1.5	49*
O=C(Nc1ccc2nc(-c3ccc(Br)o3)[nH]c2c1)c1ccco1	2	4	30	1.3	55*
COc1ccc(C2(O)CCN(CCCCOc3ccccc3)CC2)cc1	-3	11	6	1.2	1
Cn1nnc(NC(=O)c2cccc(OCc3ccccc3)c2)n1	-7	6	48	1	54*
COc1cc2nc3c(c([Si](C)(C)C(C)(C)C)c2cc1OC)Cn1c-3cccc1=O	.	.	.	1.1	.
N=c1c2c(n(Cc3ccc(Cl)cc3)c3c1CCC3)CCC2	88*	22	19	1	23
Cc1cc(C(=O)CSc2nncs2)c(C)n1-c1ccc2c(c1)OCO2	17	-11	69*	1.5	36
Cc1ccc(-c2nc(-c3cccnc3)no2)cc1	-4	-32	56*	0.5	11
Cc1ccc(S(=O)(=O)/N=C2/C=C(C3C(=O)CC(C)(C)CC3=O)C(=O)c3ccccc32)cc1	.	.	.	2.1*	.
COc1ccc(OCc2cccc(C(=O)O)c2)cc1	12	94*	-94	0	-94
Cn1cc(C(=O)c2ccc(Cl)cc2)cc1-c1nc2ccccc2n1C	42*	10	-28	1.1	-11
CCOC(=O)c1c(NC(=O)CSc2nnc(Cc3ccccc3)o2)sc(C)c1C	.	.	.	1.1	.
c1ccc(Nc2ccccc2Nc2ccccn2)nc1	-3	11	28	1.1	3
c1cncc(C2Nc3ccccc3-c3nc4ccccc4n32)c1 (stereo not drawn)	.	-21	38	.	58*
COC(=O)c1ccc(-n2nnnc2SCc2ccccc2OC)cc1	9	2	2	1	-17
CCN(CC)C(=O)c1cnn(-c2ccccc2)c1NC(=O)c1cccs1	.	.	.	1.2	.
COc1ccc2c(c1)CCc1c(C(=O)N3CCCCCC3)noc1-2	-3	-22	57*	1.6	5
Cn1c(NCc2ccccc2O)nc2ccccc21	2	-19	49	1.2	27
O=C(CSCc1ccccc1)N1CCN(c2cccc(C(F)(F)F)c2)CC1	.	.	.	1	.
c1ccc(-n2ncc3c2ncn2cnnc32)cc1	-2	21	-3	1.1	-12
O=C(CCc1ccccc1)Nc1ccc2c(c1)OCCO2	.	.	.	1.2	.
SMILES	Jurkat viability	HEK293 NFkB inh	SF-1 act	MT1-MMP txn act	RORa activator
O=C1CN(C(=O)c2ccccc2F)c2ccccc2N1	-5	-4	5	0.9	-16
Oc1cccc2ccc(Nc3ccccn3)nc12	72*	6	-3	0.3	11
Cc1cccc(N(C)C(=O)c2cc3cc4ccc(C)cc4nc3o2)c1	10	14	36	1.4	23
CCC(=C(c1ccc(OC)cc1)c1ccc(OC)cc1)c1cn(CC(O)CN2CCN(C)CC2)c2ccccc12 (stereo not drawn)	.	.	.	1	.
COc1ccc2oc(=O)c(-c3nc(C)cs3)cc2c1	.	.	54*	1.3	12
O=C(Nc1ccc(CN2CCOCC2)cc1)c1cc2ccccc2o1	0	-22	86*	0.6	10
O=C(O)C(c1ccccc1)N1CCCC1 (stereo not drawn)	.	9	8	1.1	4
COc1ccc(-c2cc(N)n(S(=O)(=O)c3c(F)c(F)c(F)c(F)c3F)n2)cc1OC	88*	20	-30	0.3	-25
Cc1nn(C)cc1/C=C/C(=O)c1cccs1	.	.	.	2.5*	.
Cc1cc(C)nc(N2CCC(C(=O)NCCc3ccc(F)cc3)CC2)n1	4	52*	-2	1	-5
O=C(CSc1nnnn1-c1ccccc1)NC(=O)Nc1ccc2c(c1)OCCO2	.	-9	72*	1.6	52*
COc1ccc(CCC(=O)Nc2ccc3c(c2)OCCO3)cc1	1	4	-13	1.3	56*
O=C(Nc1cccnc1)c1noc2c1CCCC2	11	2	26	1.4	49*
O=C1NC(c2ccccc2)(C(F)(F)F)C(=O)N1Cc1cccnc1 (stereo not drawn)	1	7	5	1	9
